Key:
Fra1 [1] = molecular target: T1, Fra1 (Homo sapiens, UniProt P15407); assay: Isothermal titration calorimetry, Fra1W titrated into Fra1; assay type: binding
T1 sequence (P15407 129-162): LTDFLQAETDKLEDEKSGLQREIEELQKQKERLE

[2] = Circular dichroism spectra, peptides in isolation; assay type: physicochemical; conditions: CD, 150 μM total peptide, 10 mM potassium phosphate, 100 mM potassium fluoride, pH 7.0
Fra1 [3] = molecular target: T1, Fra1; assay: Circular dichroism spectra, 1:1 mixture with Fra1; assay type: binding; conditions: 1:1 with Fra1, 150 μM total peptide, pH 7.0
Procedure, shortened: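 Fra1 and test peptide mixed 1:1 at 75 μM each (150 μM total) in 10 mM potassium phosphate, 100 mM KF, pH 7.0. Far-UV CD in a 1 mm cell, 300–190 nm, 1 nm steps, 0.5 s per point, three scans averaged. Spectra taken at 20 °C, at 5 °C, and at 20 °C after thermal denaturation to check refolding. Reported as mean residue ellipticity; 222/208 ratio used to judge oligomerisation.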

cJun [4] = assay: Circular dichroism spectra, mixture with cJun; assay type: binding; conditions: CD at 20 °C, mixed with cJun, 150 μM total peptide, pH 7.0
cJun [5] = assay: CD thermal denaturation, mixture with cJun; assay type: binding; conditions: cJun–Fra1W; CD at 222 nm, 150 μM total peptide, pH 7
Procedure, shortened: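 Equimolar peptide pair at 150 μM total in 10 mM potassium phosphate, 100 mM KF, pH 7. Ellipticity at 222 nm recorded from 0 to 90 °C in 1 °C steps with a 30 s pause at each step, signal averaged over 4 s. Reversible curves (≥95%) were least-squares fitted to a two-state model (modified Gibbs–Helmholtz) to give Tm.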

Fra1–cJun = assay: CD dimer exchange experiments; assay type: binding; conditions: CD at 20 °C, 150 μM total, equimolar, pH 7.0
Procedure, shortened: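 Dimer exchange by CD: equimolar peptide mixtures at 150 μM total peptide in 10 mM potassium phosphate, 100 mM potassium fluoride, pH 7.0. Equilibrated spectra recorded at 20 °C in a 1 mm cell, 300–190 nm in 1 nm steps, 0.5 s per wavelength, three scans averaged. Data expressed as mean residue ellipticity and superimposed across mixing orders.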

[6] = Size-exclusion chromatography, single peptides; assay type: physicochemical; conditions: Superdex Peptide 10/300 GL; 20 μM total peptide; 10 mM potassium phosphate, 100 mM potassium fluoride, pH 7.0; 0.5 mL min^−1; room temperature; monomeric
Fra1 [7] = molecular target: T1, Fra1; assay: Size-exclusion chromatography, mixture with Fra1; assay type: binding; conditions: Fra1–Fra1W mixture, 20 μM total peptide, pH 7.0; dimeric
Procedure, shortened: (§1)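 Peptide mixture at 20 μM total peptide in 10 mM potassium phosphate, 100 mM KF, pH 7.0, run at room temperature on a peptide gel-filtration column at 0.5 mL min⁻¹. Elution times compared against previously characterised monomeric and heterodimeric coiled-coil reference peptides.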

cJun [8] = assay: Size-exclusion chromatography, mixture with cJun; assay type: binding; conditions: cJun–Fra1W mixture, 20 μM total peptide, pH 7.0; monomeric
Procedure, shortened: as §1

Fra1 [9] = molecular target: T1, Fra1; assay: Protein-fragment complementation assay; assay type: cell-based; conditions: competition selection in liquid M9 medium, ten rounds, E. coli

## Ac-KAAALKQKAYALKQQIAALKKQVAALKQKIAALK-NH2 [Fra1W]
Fra1 [1]
  Kd: 0.917 µM
Fra1 [1]; ITC, 20 °C, pH 7.0
  N (stoichiometric measure of binding): 1.06
[2]
  helical content: 60%
Fra1 [3]; CD at 20 °C
  CD signal vs averaged homomeric signals: an increase from the averaged homomeric signals of Fra1 and Fra1W
Fra1 [3]; CD
  222/208 nm ratio: 1.06
  α-helical content of Fra1–Fra1W complex: 75%
  α-helical content relative to Fra1 in isolation: more than three times that of the target Fra1 in isolation
cJun [4]
  CD signal vs averaged homomeric signals: superimposed with the averaged homomeric signals
cJun [5]
  thermal denaturation profile vs average of component peptides: no difference from the average of the component peptides
Fra1–cJun
  dimer exchange on addition of Fra1W to Fra1–cJun: an increase in signal was observed
  dimer exchange on addition of Fra1 to cJun–Fra1W: the CD signal increased from the average of the component samples
  dimer exchange on addition of cJun to Fra1–Fra1W: no exchange of binding partner had occurred
[6]
  SEC elution time (oligomeric state): approximately 20 min
Fra1 [7]
  SEC elution time (oligomeric state): approximately 19 min
cJun [8]
  SEC elution time (oligomeric state): approximately 20 min
Fra1 [9]
  PCA selection outcome: one clean DNA sequence in the pool after ten rounds of competition selection passaging

Reference: PMC8341738 (RSC Chemical Biology, 2021)
